Measured values as given in ChEMBL document CHEMBL3774373, “Activity and Predicted Nephrotoxicity of Synthetic Antibiotics Based on Polymyxin B” (J Med Chem, 2016).
In brackets after ≈: the same amount, converted by molar mass. Numbered stars: 1 amine (or outer) side, 2 acyl side, 3 side chain; on linkers, the order of the positions; unused ones are H or OH. Bridge positions count the residues as written; N and C are the ends. Square brackets hold non-standard residues; d marks the D form. Peptide text beside a SMILES is read from it. * marks the point of attachment. X1 = c1ccc(-c2ccc(N*)cc2)cc1; NH(2-ClPh) = Clc1ccccc1N*; Octanoyl = CCCCCCCC(=O)*; Dab = NCC[C@H](N)C(=O)O; CO = O=C([*:1])[*:2]

Assays:
Staphylococcus aureus [1] = experiment: microbe, parasite or virus in culture; details: ATCC 25923, 18 h
[2] = (§1) Cytotoxicity against human HepG2 cells after 24 hrs by resazurin assay; format: cell-based; details: HepG2 cells
Acinetobacter baumannii [3] = experiment: Antibacterial activity against clinical isolate carbapenem and polymyxin resistant Acinetobacter baumannii Ptyela 100734512:2 after 18 hrs by 2 fold serial dilution method; format: functional; details: Ptyela 100734512:2, 18 h
Procedure, shortened: (§2)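 Polymyxin-resistant clinical isolates were grown overnight at 37 °C in NB or MHB with shaking, diluted 50-fold in MHB and grown 1.5–3 h to mid-log phase. The inoculum was 5×10^5 CFU/mL. Compounds were 2-fold broth serial dilutions, final 32 to 0.015 μg/mL; the polymyxin controls ran 128–0.06 μg/mL. The MIC was the lowest concentration with no visible growth after 18 h at 37 °C.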

Escherichia coli [4] = experiment: Antibacterial activity against Escherichia coli ATCC 25922 after 18 hrs by 2 fold serial dilution method; format: functional; details: ATCC 25922, 18 h
Procedure, shortened: (§3)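 Overnight cultures in nutrient or Mueller Hinton broth at 37 °C with shaking, diluted 50-fold into fresh MHB and grown 1.5–3 h to mid-log. Inoculum 5×10^5 CFU/mL in 2-fold serial dilutions, final range 32 to 0.015 μg/mL. MIC read visually after 18 h at 37 °C as the lowest concentration with no visible growth.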

Klebsiella pneumoniae [5] = experiment: Antibacterial activity against Klebsiella pneumoniae ATCC BAA-2146 expressing NDM-1 after 18 hrs by 2 fold serial dilution method; format: functional; details: ATCC BAA-2146, 18 h
Procedure, shortened: (§4)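 Overnight cultures at 37 °C in nutrient or Mueller Hinton broth with shaking were diluted 50-fold in MHB and grown 1.5–3 h to mid-log phase. The inoculum was 5×10^5 CFU/mL in MHB. Compounds were 2-fold serially diluted, final 32 to 0.015 μg/mL. After 18 h at 37 °C, the MIC was read visually as the lowest concentration with no visible growth.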

Pseudomonas aeruginosa [6] = experiment: Antibacterial activity against Pseudomonas aeruginosa ATCC 27853 after 18 hrs by 2 fold serial dilution method; format: functional; details: ATCC 27853, 18 h
Procedure, shortened: as §3

[7] = (§5) Cytotoxicity against HEK293 cells after 24 hrs by resazurin assay; format: cell-based; details: human, HEK293 cells
Klebsiella pneumoniae [8] = experiment: Antibacterial activity against clinical isolate carbapenem and polymyxin resistant Klebsiella pneumoniae Koprana 100650661:1 after 18 hrs by 2 fold serial dilution method; format: functional; details: Koprana 100650661:1, 18 h
Procedure, shortened: as §2

Pseudomonas aeruginosa [9] = experiment: Antibacterial activity against clinical isolate polymyxin resistant Pseudomonas aeruginosa PA9704 after 18 hrs by 2 fold serial dilution method; format: functional; details: PA9704, 18 h
Procedure, shortened: as §2

Escherichia coli [10] = experiment: Antibacterial activity against Escherichia coli ATCC 26 after 18 hrs by 2 fold serial dilution method; format: functional; details: ATCC 26, 18 h
Procedure, shortened: as §4

Klebsiella pneumoniae [11] = experiment: Antibacterial activity against multidrug resistant Klebsiella pneumoniae ATCC 700603 after 18 hrs by 2 fold serial dilution method; format: functional; details: Klebsiella pneumoniae, 700603, 18 h
Procedure, shortened: as §4

[12] = Cytotoxicity against HK2 cells assessed as LDH release by Western blot analysis; format: cell-based, HK-2; details: human
Klebsiella pneumoniae [13] = experiment: Antibacterial activity against clinical isolate carbapenem and polymyxin resistant Klebsiella pneumoniae 138-16357-20362 after 18 hrs by 2 fold serial dilution method; format: functional; details: 138-16357-20362, 18 h
Procedure, shortened: as §2

Acinetobacter baumannii [14] = experiment: Antibacterial activity against Acinetobacter baumannii ATCC 19606 after 18 hrs by 2 fold serial dilution method; format: functional; details: ATCC 19606, 18 h
Procedure, shortened: as §3

Pseudomonas aeruginosa [15] = experiment: Antibacterial activity against clinical isolate polymyxin resistant Pseudomonas aeruginosa FADDI-PA070 after 18 hrs by 2 fold serial dilution method; format: functional; details: FADDI-PA070, 18 h
Procedure, shortened: as §2

Klebsiella pneumoniae [16] = experiment: Antibacterial activity against Klebsiella pneumoniae ATCC 13883 after 18 hrs by 2 fold serial dilution method; format: functional; details: ATCC 13883, 18 h
Procedure, shortened: as §3

[17] = Cytotoxicity against HK2 cells assessed as GGT release by Western blot analysis; format: cell-based, HK-2; details: human
Staphylococcus aureus [18] = experiment: Antibacterial activity against Staphylococcus aureus after 24 hrs by macrobroth dilution method; format: functional
Escherichia coli [19] = experiment: Antibacterial activity against Escherichia coli after 24 hrs by macrobroth dilution method; format: functional
Pseudomonas aeruginosa [20] = experiment: Antibacterial activity against Pseudomonas aeruginosa after 24 hrs by macrobroth dilution method; format: functional
Klebsiella pneumoniae [21] = experiment: Antibacterial activity against Klebsiella pneumoniae after 16 to 20 hrs by 2 fold broth microdilution method; format: functional
Pseudomonas aeruginosa [22] = experiment: Antibacterial activity against Pseudomonas aeruginosa after 16 to 20 hrs by 2 fold broth microdilution method; format: functional
Escherichia coli [23] = experiment: Antibacterial activity against Escherichia coli after 16 to 20 hrs by 2 fold broth microdilution method; format: functional
Acinetobacter baumannii [24] = experiment: Antibacterial activity against Acinetobacter baumannii after 16 to 20 hrs by 2 fold broth microdilution method; format: functional
HepG2 = experiment: as §1; format: cell-based; details: hepg2, 24 h
HEK293 = experiment: as §5; format: cell-based; details: human, hek293, 24 h
[25] = primary human renal proximal tubule epithelial cells, read-out: CC50

Row | Molecule | MIC (Staphylococcus aureus [1]) [µg/mL] | CC50 at 24 h [2] [µM] | MIC (Acinetobacter baumannii [3]) [µg/mL] | MIC (Escherichia coli [4]) [µg/mL] | MIC (Klebsiella pneumoniae [5]) [µg/mL] | MIC (Pseudomonas aeruginosa [6]) [µg/mL] | MIC (Klebsiella pneumoniae [8]) [µg/mL] | MIC (Pseudomonas aeruginosa [9]) [µg/mL] | MIC (Klebsiella pneumoniae [11]) [µg/mL] | MIC (Klebsiella pneumoniae [13]) [µg/mL] | MIC (Acinetobacter baumannii [14]) [µg/mL] | MIC (Pseudomonas aeruginosa [15]) [µg/mL] | MIC (Klebsiella pneumoniae [16]) [µg/mL] | other results
1 | CC(C)C[C@@H]1NC(=O)[C@@H](Cc2ccccc2)NC(=O)[C@H](CCN)NC(=O)[C@@H](NC(=O)[C@H](CCN)NC(=O)[C@@H](NC(=O)[C@H](CCN)NC(=O)Nc2ccc(-c3ccccc3)cc2)[C@@H](C)O)CCNC(=O)[C@H]([C@@H](C)O)NC(=O)[C@H](CCN)NC(=O)[C@H](CCN)NC1=O ({X1-CO}-[Dab]T[Dab][Dab][Dab][dF]L[Dab][Dab]T; lactam 4-C) | 32 (≈ 25.4 µM) | 316 | 16 (≈ 12.7 µM) | 2 (≈ 1.59 µM) | 1 (≈ 0.795 µM) | 1 (≈ 0.795 µM) | 16 (≈ 12.7 µM) | 8 (≈ 6.36 µM) | 2 (≈ 1.59 µM) | > 32 | 1 (≈ 0.795 µM) | 16 (≈ 12.7 µM) | 2 (≈ 1.59 µM) | CC50 at 24 h [7]: > 300 µM; MIC (Escherichia coli [10]): 2.5 µg/mL (≈ 1.99 µM); CC50 [12, 25]: > 128 µg/mL; CC50 [17, 25]: > 128 µg/mL
2 | CCCCCCCC(=O)N[C@@H](CCN)C(=O)N[C@H](C(=O)N[C@@H](CCN)C(=O)N[C@H]1CCNC(=O)[C@H]([C@@H](C)O)NC(=O)[C@H](CCNC(=O)[C@@H](N)CCCNC(=N)N)NC(=O)[C@H](CCN)NC(=O)[C@H](CC(C)C)NC(=O)[C@@H](Cc2ccccc2)NC(=O)[C@H](CCN)NC1=O)[C@@H](C)O (Octanoyl-[Dab]T[Dab][Dab][Dab][dF]L[Dab][Dab](Arg)T; lactam 4-C) | > 32 | > 300 | > 32 | 32 (≈ 23.8 µM) | 8 (≈ 5.95 µM) | 32 (≈ 23.8 µM) | > 32 | > 32 | 8 (≈ 5.95 µM) | > 32 | 16 (≈ 11.9 µM) | > 32 | 32 (≈ 23.8 µM) | MIC (Staphylococcus aureus [18]): 2 µg/mL (≈ 1.49 µM); MIC (Escherichia coli [19]): 0.16 µg/mL (≈ 0.119 µM); MIC (Pseudomonas aeruginosa [20]): 0.03 µg/mL (≈ 0.0223 µM)
3 | CC(C)C[C@@H]1NC(=O)[C@@H](Cc2ccccc2)NC(=O)[C@H](CCN)NC(=O)[C@@H](NC(=O)[C@H](CCN)NC(=O)[C@@H](NC(=O)[C@H](CCN)NC(=O)Nc2ccccc2Cl)[C@@H](C)O)CCNC(=O)[C@H]([C@@H](C)O)NC(=O)[C@H](CCN)NC(=O)[C@H](CCN)NC1=O ({NH(2-ClPh)-CO}-[Dab]T[Dab][Dab][Dab][dF]L[Dab][Dab]T; lactam 4-C) | > 32 | > 300 | > 32 | 1 (≈ 0.822 µM) | 4 (≈ 3.29 µM) | 0.5 (≈ 0.411 µM) | > 32 | > 32 | 2 (≈ 1.64 µM) | > 32 | 1 (≈ 0.822 µM) | > 32 | 2 (≈ 1.64 µM) | MIC90 (Klebsiella pneumoniae [21]): 4 µg/mL (≈ 3.29 µM); MIC90 (Pseudomonas aeruginosa [22]): 2 µg/mL (≈ 1.64 µM); MIC90 (Escherichia coli [23]): 2 µg/mL (≈ 1.64 µM); MIC90 (Acinetobacter baumannii [24]): 4 µg/mL (≈ 3.29 µM)
4 | GENTAMICIN | – | – | – | – | – | – | – | – | – | – | – | – | – | CC50 (HepG2): > 300 µM; CC50 (HEK293): > 300 µM; CC50 ([12]; hk-2): 33 µg/mL; CC50 ([17]; hk-2): 33 µg/mL
